# Experimental data of several laboratories.
# Each line is one published result; the experiments were not run side by side.
# Target: Mitogen-activated protein kinase kinase kinase 11 (MAP3K11, Homo sapiens, UniProt Q16584)
# Observed: enzyme activity
# Action: inhibitor
SMILES,technique,tested at,remaining activity [%]
Brc1cnc(Nc2cccc(CN3CCOCC3)c2)nc1NCCc1c[nH]cn1,radiometric,1 µM,2
CC(C)(O)[C@H]1CC[C@H](Nc2ccc3ncc(-c4cccc(C(F)(F)F)c4)n3n2)CC1,,1 µM,68.9
O=C(Nc1cccc(Nc2ncc(Br)c(NCCc3cnc[nH]3)n2)c1)N1CCCC1,radiometric,1 µM,2
COc1cc(Nc2cnc(C#N)c(O[C@H](C)CN(C)C)n2)ncc1-c1cnn(C)c1,radiometric,10 µM,69
O=C(Nc1cnn(-c2csc(C(=O)NC3COC3)c2)c1)Nc1ccccc1Cl,,5 µM,93.5
FC(F)c1nc2ccccc2n1-c1nc(N2CCOCC2)nc(N2CCOCC2)n1,,10 µM,97
Cc1sc(C(=O)NC2COC2)cc1-n1cc(NC(=O)Nc2c(F)cccc2Cl)cn1,,10 µM,90.7
Cc1nn(CC(F)(F)F)cc1Nc1ncc(C2CC2)c(NCCc2c[nH]cn2)n1,radiometric,1 µM,91
Oc1cccc(-c2nc(N3CCOCC3)c3oc4ncccc4c3n2)c1,,10 µM,57
CC(C)(C)c1nc2c(s1)c1nc(N)ncc1c1ccc(NS(=O)(=O)c3c(F)cccc3F)c(F)c12,radiometric,1 µM,22
Cc1ccc(C(=O)Nc2ccc(CN3CCN(C)CC3)c(C(F)(F)F)c2)cc1C#Cc1cnc2cccnn12,,23.5 nM,98
